Measurements pooled from the literature.
Protocols differ between the studies behind these lines.
DHFR: Dihydrofolate reductase (DHFR, Homo sapiens, UniProt P00374)
HTR2B: 5-hydroxytryptamine receptor 2B (HTR2B, Homo sapiens, UniProt P41595)
TOP2A: DNA topoisomerase 2-alpha (TOP2A, Homo sapiens, UniProt P11388)
FAAH: Fatty-acid amide hydrolase 1 (FAAH, Homo sapiens, UniProt O00519)

SMILES	target	assay	IC50
COc1ccc(NC(=S)NN=Cc2ccc(N3CCCCC3)cc2)cc1	DHFR	enzyme activity, inhibitor	44.6 µM
O=C1CC(CCNCc2ccc(-c3cccc(Br)c3)o2)CN1 (stereo not drawn)	HTR2B	calcium signal, antagonist	8.62 µM
O=c1nc(SCc2ccc(C(F)(F)F)cc2)nc(SCc2ccc3sccc3c2)[nH]1	TOP2A	enzyme activity, inhibitor	16.3 µM
O=C1C(N2CCC(c3cn[nH]n3)C2)CCN1c1cccc(Cl)c1 (stereo not drawn)	HTR2B	calcium signal, antagonist	7.25 µM
O=C(C=Cc1ccc(O)c(O)c1)OCCc1ccccc1	DHFR	enzyme activity, inhibitor, absorbance	11.5 µM
S=C(NN=Cc1ccc(N2CCCCC2)cc1)Nc1ccc(Cl)cc1	DHFR	enzyme activity, inhibitor	18.4 µM
Cc1[nH]c2ccccc2c1SCCNC(=O)C1NCCC1C1CC1 (stereo not drawn)	HTR2B	calcium signal, antagonist	5.36 µM
O=C(C=Cc1ccc(O)c(O)c1)Oc1cccc2cccnc12	DHFR	enzyme activity, inhibitor, absorbance	13 µM
O=C(Nc1ccc(-c2ccc3ncccc3c2)cc1)C1CCN(S(=O)(=O)c2ccccc2Cl)CC1	FAAH	enzyme activity, inhibitor, fluorescence	0.0508 µM
Cc1nc(CSc2nc(SCc3ccc(C(F)(F)F)cc3)nc(=O)[nH]2)cs1	TOP2A	enzyme activity, inhibitor	64.7 µM
O=C(Nc1ccc(-c2cccc3ncccc23)cc1)C1CCN(S(=O)(=O)c2ccccc2Cl)CC1	FAAH	enzyme activity, inhibitor, fluorescence	0.0196 µM
Nc1nc(N)c(OCCCOc2ccccc2CCC(=O)O)c(-c2ccc(C(F)(F)F)cc2)n1	DHFR	enzyme activity, inhibitor	> 5 µM
Cc1[nH]c2ccccc2c1C(=O)C(C)N1CCC(c2nccn2C)C1 (stereo not drawn)	5-hydroxytryptamine receptor 2C (HTR2C, Homo sapiens, UniProt P28335)	calcium signal, antagonist	2.61 µM
S=C(NCc1ccc(Cl)cc1)NN=Cc1ccc(N2CCCCC2)cc1	DHFR	enzyme activity, inhibitor	20.6 µM
CC1CCC(C(C)C)C(OC(=O)C=Cc2ccc(O)c(O)c2)C1 (stereo not drawn)	DHFR	enzyme activity, inhibitor, absorbance	0.182 µM
S=C(NN=Cc1ccc(N2CCCCC2)cc1)Nc1cccc(Cl)c1Cl	DHFR	enzyme activity, inhibitor	47.3 µM
Cc1cccc(C(CO)N2CCN(Cc3cc(O)ccc3Cl)CC2)c1 (stereo not drawn)	HTR2B	calcium signal, antagonist	0.691 µM
Fc1ccc(NC(=S)NN=Cc2ccc(N3CCCCC3)cc2)cc1	DHFR	enzyme activity, inhibitor	24.6 µM
CC1CC2CN(C(C)C(=O)c3c[nH]c4ccccc34)CCN2C1 (stereo not drawn)	HTR2B	calcium signal, antagonist	2.25 µM
O=c1nc(SCc2cc(F)cc(C(F)(F)F)c2)nc(SCc2cccc(C(F)(F)F)c2)[nH]1	TOP2A	enzyme activity, inhibitor	14.5 µM
Cc1ccccc1NC(=O)C=Cc1ccc(O)c(O)c1	DHFR	enzyme activity, inhibitor, absorbance	1.1 µM
O=c1nc(SCc2cc(F)cc(C(F)(F)F)c2)nc(SCc2ccc3sccc3c2)[nH]1	TOP2A	enzyme activity, inhibitor	13.3 µM
O=C(Nc1ccc(-c2ccnc3ccccc23)cc1)C1CCN(S(=O)(=O)c2ccccc2Cl)CC1	FAAH	enzyme activity, inhibitor, fluorescence	0.0887 µM
Cc1cccc(OCCCC(=O)N2CCNCc3ccccc32)c1	HTR2B	calcium signal, antagonist	16.9 µM
O=[N+]([O-])c1cccc(NC(=S)NN=Cc2ccc(N3CCCCC3)cc2)c1	DHFR	enzyme activity, inhibitor	13.7 µM
O=C(Nc1ccc(-c2ccc3cccnc3c2)cc1)C1CCN(S(=O)(=O)c2ccccc2Cl)CC1	FAAH	enzyme activity, inhibitor, fluorescence	0.0105 µM
S=C(NN=Cc1ccc(N2CCCCC2)cc1)Nc1ccccc1	DHFR	enzyme activity, inhibitor	15.6 µM
CN(C(=O)c1cn[nH]n1)C1CCN(CCc2cccc(Cl)c2Cl)C1 (stereo not drawn)	HTR2B	calcium signal, antagonist	5.53 µM
O=[N+]([O-])c1ccc(NC(=S)NN=Cc2ccc(N3CCCCC3)cc2)cc1	DHFR	enzyme activity, inhibitor	16.2 µM
O=C(O)/C=C/c1ccc(O)c(O)c1	DHFR	enzyme activity, inhibitor, absorbance	105 µM
